Laboratory results taken from ChEMBL document CHEMBL1255289, “In vitro antifungal activities of isavuconazole (BAL4815), voriconazole, and fluconazole against 1,007 isolates of zygomycete, Candida, Aspergillus, Fusarium, and Scedosporium species” (2008).

Experiments:
[1] = system: Fusarium; assay: Antifungal activity against Fusarium sp. isolates assessed as lowest compound concentration that produced slight growth or approximately 25% of that of growth control after 24 hrs by CLSI M38-A procedure based assay; assay type: functional
[2] = system: Cunninghamella; assay: Antifungal activity against Cunninghamella isolates by Etest; assay type: functional
Summary of the method: (§1)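 Etest. The spore inoculum used for microdilution, taken before the 50-fold dilution, was swabbed onto RPMI agar with 2% glucose, strips applied, and plates held at 35°C and read at 24 h. The MIC was where the inhibition ellipse met the strip scale, rounded up to the next twofold dilution.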

[3] = system: Pichia kudriavzevii; assay: Antifungal activity against Candida krusei isolates by Etest; assay type: functional
Summary of the method: (§2)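 Etest on RPMI agar with 2% glucose, swab-inoculated with the microdilution spore or yeast suspension taken before its 50-fold dilution. Plates were incubated at 35°C and read at 48 h. The MIC was the ellipse–scale intercept, raised to the next twofold dilution step.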

[4] = system: Scedosporium apiospermum; assay: Antifungal activity against Scedosporium apiospermum isolates assessed as lowest compound concentration that produced complete inhibition of microbial growth after 24 hrs by CLSI M38-A procedure based assay; assay type: functional
[5] = system: Syncephalastrum; assay: Antifungal activity against Syncephalastrum isolates assessed as lowest compound concentration that produced slight growth or approximately 25% of that of growth control after 24 hrs by CLSI M38-A procedure based assay; assay type: functional
Summary of the method: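 Clinical isolates were kept at –70°C as spore suspensions in sterile water and subcultured on potato dextrose or Sabouraud agar before testing. Broth microdilution used DMSO stocks in trays stored at –70°C, with final drug 0.015–16 µg/ml.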

[6] = system: Aspergillus sp.; assay: Antifungal activity against Aspergillus sp. isolates after 48 hrs by CLSI M38-A procedure based assay; assay type: functional
Summary of the method: (§3)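 Aspergillus isolates tested by CLSI M38-A broth microdilution at final 0.015–16 µg/ml and 35°C. Plates were read macroscopically at 48 h. The MIC was the lowest concentration producing complete inhibition of growth (MIC-0).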

[7] = system: Aspergillus flavus; assay: Antifungal activity against Aspergillus flavus isolates after 48 hrs by CLSI M38-A procedure based assay; assay type: functional; summary of the method: as §3
[8] = system: Fusarium; assay: Antifungal activity against Fusarium sp. isolates assessed as lowest compound concentration that produced complete inhibition of microbial growth by CLSI M38-A procedure based assay
[9] = system: Aspergillus fumigatus; assay: Antifungal activity against Aspergillus fumigatus isolates after 48 hrs by CLSI M38-A procedure based assay; assay type: functional; summary of the method: as §3
[10] = system: Pichia kudriavzevii; assay: Antifungal activity against Candida krusei isolates after 48 hrs by CLSI M27-A2 procedure based assay; assay type: functional
Summary of the method: (§4)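 Candida isolates tested by CLSI M27-A2 broth microdilution at final 0.015–16 µg/ml, or 0.125–128 µg/ml for the comparator azole. Incubation was at 35°C with a visual read at 48 h. MIC-2 was the lowest concentration giving a prominent turbidity drop, about 50% growth inhibition.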

[11] = system: Aspergillus niger; assay: Antifungal activity against Aspergillus niger isolates by Etest; assay type: functional; summary of the method: as §2
[12] = system: Aspergillus terreus; assay: Antifungal activity against Aspergillus terreus isolates by Etest; assay type: functional; summary of the method: as §2
[13] = system: Fusarium; assay: Antifungal activity against Fusarium sp. isolates by Etest; assay type: functional; summary of the method: as §2
[14] = system: Syncephalastrum; assay: Antifungal activity against Syncephalastrum isolates by Etest; assay type: functional; summary of the method: as §1
[15] = system: Cunninghamella; assay: Antifungal activity against Cunninghamella isolates assessed as lowest compound concentration that produced complete inhibition of microbial growth after 24 hrs by CLSI M38-A procedure based assay; assay type: functional
Summary of the method: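 Zygomycete isolates subcultured on potato dextrose or Sabouraud agar, then tested by CLSI M38-A broth microdilution. Drugs were serially diluted in plates at final 0.015–16 µg/ml and incubated at 35°C. Plates were read by eye at 24 h. MIC-0 was the lowest concentration giving complete growth inhibition.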

[16] = system: Lomentospora prolificans; assay: Antifungal activity against Scedosporium prolificans isolates assessed as lowest compound concentration that produced slight growth or approximately 25% of that of growth control after 24 hrs by CLSI M38-A procedure based assay; assay type: functional
[17] = system: Nakaseomyces glabratus; assay: Antifungal activity against Candida glabrata isolates by Etest; assay type: functional; summary of the method: as §2
[18] = system: Candida parapsilosis; assay: Antifungal activity against Candida parapsilosis isolates after 48 hrs by CLSI M27-A2 procedure based assay; assay type: functional; summary of the method: as §4
[19] = system: Rhizopus; assay: Antifungal activity against Rhizopus isolates by Etest; assay type: functional; summary of the method: as §1
[20] = system: Candida; assay: Antifungal activity against Candida sp. isolates by Etest; assay type: functional; summary of the method: as §2
[21] = system: Rhizopus; assay: Antifungal activity against Rhizopus isolates assessed as lowest compound concentration that produced slight growth or approximately 25% of that of growth control after 24 hrs by CLSI M38-A procedure based assay; assay type: functional
Summary of the method: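 Rhizopus isolates tested by CLSI M38-A broth microdilution at final 0.015–16 µg/ml, 35°C, read by eye at 24 h.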

[22] = system: Aspergillus niger; assay: Antifungal activity against Aspergillus niger isolates after 48 hrs by CLSI M38-A procedure based assay; assay type: functional; summary of the method: as §3
[23] = system: Nakaseomyces glabratus; assay: Antifungal activity against Candida glabrata isolates after 48 hrs by CLSI M27-A2 procedure based assay; assay type: functional; summary of the method: as §4
[24] = system: Aspergillus flavus; assay: Antifungal activity against Aspergillus flavus isolates by Etest; assay type: functional; summary of the method: as §2
[25] = Lodderomyces parapsilosis, 48 h

C[C@@H](c1nc(-c2ccc(C#N)cc2)cs1)[C@](O)(Cn1cncn1)c1cc(F)ccc1F [ISAVUCONAZOLE]
0.125 µg/mL: MIC [5] | MFC ([9]; Aspergillus fumigatus, 48 h) | MIC [10]
0.38 µg/mL: MIC [2] | MIC50 [12] | MIC [13] | MIC90 [17] | MIC50 [24]
0.094 µg/mL: MIC [11] | MIC50 [17]
0.004 µg/mL: MIC [20]
1 µg/mL: MFC50 [7] | MFC90 [7] | MIC50 ([7]; Aspergillus flavus, 48 h) | MIC90 ([7]; Aspergillus flavus, 48 h) | MFC50 [9] | MFC90 [9] | MIC50 ([9]; Aspergillus fumigatus, 48 h) | MIC90 ([9]; Aspergillus fumigatus, 48 h) | MIC50 [19] | MFC50 [22] | MIC50 ([22]; Aspergillus niger, 48 h) | MIC90 ([23]; Nakaseomyces glabratus, 48 h)
0.75 µg/mL: MIC90 [11]
2 µg/mL: MFC ([4]; Scedosporium apiospermum, 24 h) | MIC [15] | MFC90 [22] | MIC90 ([22]; Aspergillus niger, 48 h)
0.25 µg/mL: MFC [6] | MIC [6] | MIC [14] | MFC ([22]; Aspergillus niger, 48 h) | MIC50 ([23]; Nakaseomyces glabratus, 48 h)
0.5 µg/mL: MFC ([7]; Aspergillus flavus, 48 h) | MFC [10] | MIC50 [11] | MIC90 [12] | MIC [21] | MIC50 [21] | MIC90 [24]
16 µg/mL: MIC50 [1] | MFC [15] | MFC90 [18] | MFC50 [23]
0.016 µg/mL: MIC [24]
4 µg/mL: MIC50 ([4]; Scedosporium apiospermum, 24 h) | MIC90 ([4]; Scedosporium apiospermum, 24 h) | MIC [16] | MFC50 [18] | MIC90 [21]
8 µg/mL: MFC50 [4]
>16 µg/mL: MFC90 [4] | MFC90 [8] | MFC90 [23]
< 0.015 µg/mL: MIC [18, 25] | MIC50 [18, 25]
> 32 µg/mL: MIC50 [13] | MIC90 [13] | MIC90 [19]
0.012 µg/mL: MIC [3]
> 16 µg/mL: MIC90 [1]
0.03 µg/mL: MFC [18, 25] | MIC90 [18, 25] | MFC ([23]; Nakaseomyces glabratus, 48 h)
